# Only some compounds are listed: those with a hit (about 3.9% of all), similar ones and a draw of the others.
# CHO parental Ca: ATP-evoked calcium signal inhibitors, parental CHO, primary screen, counter-screen for OX1R antagonist project, cell-based, fluorescence, Fluo-8 calcium dye | parental CHO-K1, ATP-induced calcium, Fluo-8 fluorescence | inhibition, % at 5.6 µM | 330,000 compounds, 0.63% hits;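 active = inhibition above that plate's mean sample inhibition plus 3 SD, cut at about 26% in these data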;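 also: 0% = ATP-challenged DMSO wells and 100% = DMSO wells without ATP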
#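 Test system: parental CHO cells; detection: calcium-sensitive Fluo-8 fluorescence; evaluation: percent inhibition of calcium signal; also added: ATP as calcium-mobilizing challenge; repeats: one well per compound; control set: ATP-challenged DMSO wells low, unchallenged DMSO wells high; compound: single nominal dose of 5.6 µM per compound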
# TAAR1 agonist: human TAAR1 agonists, primary screen, Fluo-8 calcium fluorescence, CHO RD-HGA16 cells. Trace amine-associated receptor 1 (Homo sapiens), Q96RJ0. vehicle wells 0%, saturating PEA agonist 100%. activation, % at 3 µM. 360,000 compounds, 0.99% hits. AID 624467, 2012;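 active = activation above the mean activation of all test compounds in the run plus 3 SD, cut at about 38% in these data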
# Target sequence (Q96RJ0 whole entry, looked up): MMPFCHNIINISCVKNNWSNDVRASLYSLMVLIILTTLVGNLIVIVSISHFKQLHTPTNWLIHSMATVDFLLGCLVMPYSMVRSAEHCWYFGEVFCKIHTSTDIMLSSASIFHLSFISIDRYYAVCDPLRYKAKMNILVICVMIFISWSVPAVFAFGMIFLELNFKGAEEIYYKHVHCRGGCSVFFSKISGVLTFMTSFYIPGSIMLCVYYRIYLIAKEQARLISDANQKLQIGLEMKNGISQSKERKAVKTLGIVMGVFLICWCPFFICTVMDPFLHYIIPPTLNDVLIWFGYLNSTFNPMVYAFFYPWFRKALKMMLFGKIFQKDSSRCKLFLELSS
#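 Assay system: CHO-derived RD-HGA16 cells with stable Gα16 and human TAAR1; timing: 17-24 h seeding, 75 min 37 °C dye, 30 min RT; read-out: % activation from peak over basal fluorescence ratio, DMSO-to-PEA scaled; measured by: kinetic Fluo-8 calcium fluorescence; benchmarks: low control DMSO, high control PEA (EC100); doses: 3 µM single concentration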
# TAAR1 antag: human TAAR1 antagonists, primary screen, Fluo-8 calcium fluorescence, CHO RD-HGA16 cells; Trace amine-associated receptor 1 (Homo sapiens), Q96RJ0; antagonist; inhibition, % at 3 µM; 360,000 compounds, 1.5% hits; AID 624466, 2012;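 active = inhibition above a per-plate cutoff, the mean inhibition of test compounds on that plate plus 3 SD, cut at about 49% in these data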;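 also: 0% = DMSO plus EC80 beta-PEA response and 100% = DMSO alone without agonist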
#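 test system = CHO RD-HGA16 cells bearing hTAAR1 | replication = singlicate | controls = DMSO-only wells and EC80 β-PEA-stimulated wells | reagent = EC80 β-phenethylamine stimulus | read-out basis = percent inhibition of PEA-evoked calcium signal, max/basal emission ratio | schedule = seeding 17-24 h prior, 75-min 37 °C, 30-min RT dye loading | signal = kinetic Fluo-8 calcium fluorescence measurement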
# OX1R antag-1: antagonists of human orexin 1 receptor (OX1R); Orexin/Hypocretin receptor type 1 (Homo sapiens), O43613; OX1R-expressing cells, FRET antagonist read-out; inhibition, % at 6.6 µM; 330,000 compounds, 1.8% hits; in the data active = inhibition mostly above about 38%, no sharp cut-off; inactive = mostly below about 40%;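 also: 0% = agonist challenge alone and 100% = reference antagonist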
# Target sequence (O43613 whole entry, looked up): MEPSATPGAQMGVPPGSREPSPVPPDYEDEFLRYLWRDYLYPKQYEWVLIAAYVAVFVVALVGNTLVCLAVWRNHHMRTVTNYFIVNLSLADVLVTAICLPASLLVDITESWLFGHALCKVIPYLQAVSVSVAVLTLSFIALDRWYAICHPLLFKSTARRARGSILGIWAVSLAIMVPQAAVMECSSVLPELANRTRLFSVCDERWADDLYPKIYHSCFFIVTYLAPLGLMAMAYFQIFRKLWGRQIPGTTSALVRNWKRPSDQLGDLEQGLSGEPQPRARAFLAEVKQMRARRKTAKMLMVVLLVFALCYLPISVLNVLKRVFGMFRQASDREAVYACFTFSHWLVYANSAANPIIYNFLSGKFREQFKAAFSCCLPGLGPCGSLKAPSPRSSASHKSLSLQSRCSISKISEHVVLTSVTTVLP
# OX1R antag-2: OX1R (HCRTR1) antagonists, primary screen, fluorescence, CHO/OX1R cells, Fluo-8 calcium, orexin A. Orexin/Hypocretin receptor type 1 (Homo sapiens), O43613. Fluo-8 calcium fluorescence. inhibition, % at 5 µM. 330,000 compounds, 0.43% hits;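 active = inhibition above its plate's threshold, mean inhibition of all tested compounds on the plate plus 3 SD, cut at about 37% in these data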;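 also: 0% = orexin A challenge wells and 100% = SB-334867-A antagonist wells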
# TAAR1 ag conf: human TAAR1 agonists, retest of hits, confirmation, Fluo-8 calcium fluorescence, CHO RD-HGA16 cells | AID 651783, 2012 | activation, % at 3 µM | scaled: DMSO 0%, maximal phenethylamine 100% | shares compounds with TAAR1 agonist | 2,400 compounds, 82% hits;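 active = activation above a cutoff set at the run's mean compound activation plus 3 SD, cut at about 39% in these data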
# Ga16 nonsel ag: nonselective calcium mobilization agonists, CHO-Ga16 cells, counter-screen for hTAAR1 agonist project, cell-based, fluorescence, CHO-Ga16 parental line | shares compounds with TAAR1 agonist | Fluo-8 calcium fluorescence; normalized to maximal ATP response, DMSO zero | activation, % at 3 µM | 2,400 compounds, 50% hits | AID 651787, 2012;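 active = activation above the run cutoff, the mean activation over all tested wells plus 3 SD, cut at about 12% in these data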;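 also: 0% = DMSO wells and 100% = maximal ATP response on the peak over basal ratio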
# TAAR1 desens: TAAR1 desensitization by agonist hits, confirmation, counter-screen for TAAR1 agonist project, cell-based, fluorescence, tachyphylaxis; 2,400 compounds, 46% hits; CHO RD-HGA16 hTAAR1, Fluo-8 calcium, beta-PEA response inhibition; shares compounds with TAAR1 agonist; inhibition, % at 3 µM;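 active = inhibition above the run cutoff, the mean inhibition of all test compounds plus 3 SD, cut at about 49% in these data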;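 also: beta-PEA stimulus applied at its EC80; loss of beta-PEA calcium signal after compound pretreatment read as receptor desensitization; 0% = DMSO with beta-PEA at EC80 and 100% = DMSO alone without agonist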
# Ga16 antag count: inhibition of ATP-evoked calcium response in CHO-Ga16 cells, counter-screen for TAAR1 agonist project, cell-based, fluorescence | inhibition, % at 3 µM | CHO-Ga16 ATP-induced calcium, Fluo-8 fluorescence | AID 651952, 2012 | shares compounds with TAAR1 agonist | 2,400 compounds, 39% hits;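 active = inhibition above the plate's mean compound inhibition plus 3 SD, computed per plate, cut at about 22% in these data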;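 also: 0% = EC80 ATP with DMSO and 100% = DMSO wells without ATP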
# An asterisk follows results filed as active; x = no result given.
SMILES,CHO parental Ca,TAAR1 agonist,TAAR1 antag,OX1R antag-1,OX1R antag-2,TAAR1 ag conf,Ga16 nonsel ag,TAAR1 desens,Ga16 antag count
COc1cccc(CNC(=O)[C@@H]2CCCN2C(=O)[C@@H]2CCCN2C(=O)c2cccc(OC)c2)c1,x,-0.6,-8.8,x,x,x,x,x,x
COc1cccc(CN(C)CCCn2cnc3c(SC)ncnc32)c1,x,3.5,-14.8,x,x,x,x,x,x
Cc1onc(-c2ccccc2)c1C(=O)NNC(=S)NC(=O)c1ccc(Cl)cc1Cl,3.1,131.8*,107.8*,3.3,-7.7,149.0*,120.9*,106.5*,92.2*
COC(=O)C1=C(C)N(Cc2ccc(C(F)(F)F)cc2)C(=NCc2ccccc2)NC1c1cccc(C(F)(F)F)c1 (stereo unspecified),x,18.3,29.4,x,x,x,x,x,x
O=C(N/N=C/c1ccc(O)cc1)c1ccc(COc2cc(Cl)ccc2Cl)o1,59.0*,92.6*,75.6*,4.5,67.3*,98.2*,69.4*,87.2*,58.9*
CCCc1c(-c2ccc(Cl)cc2)ncn1CCc1ccccc1OC,x,55.9*,52.1*,x,x,82.1*,14.9*,83.3*,26.4*
O=C1/C(=C/c2ccncc2)SC(=S)N1Cc1ccccc1,-9.1,0.8,2.5,5.3,-23.4,x,x,x,x
Cc1ccccc1N1CCN(C2CCCN(C(=O)c3ccccn3)C2)CC1 (stereo unspecified),-13.2,1.9,-22.4,18.6,-4.9,x,x,x,x
Cc1ccccc1-n1nnnc1SCC(=O)c1c(N)n(C)c(=O)n(C)c1=O,-11.1,92.5*,10.8,14.2,0.6,130.3*,86.6*,41.5,13.7
COc1ccc(OC)c(-c2csc(NC(=O)Cc3ccccc3OC)n2)c1,-13.8,-0.9,-7.1,39.8,-20.4,x,x,x,x
Brc1ccc2nc(C3CCCCC3)c(CC3CCCCC3)n2c1,x,-0.1,-3.0,x,x,x,x,x,x
COc1ccc2c(c1)CCCC21NC(=O)N(CC(=O)c2cc(F)ccc2F)C1=O (stereo unspecified),-24.8,0.3,0.3,7.7,-34.3,x,x,x,x
COc1ccc2[nH]c(=O)c(CN(CCO)S(=O)(=O)c3c(C)ccc4nsnc34)cc2c1,-15.5,10.8,14.6,41.8,-15.0,x,x,x,x
COc1cccc(C2NC(=S)N(Cc3ccc(Br)cc3)C(C)=C2C(C)=O)c1 (stereo unspecified),x,1.3,18.6,x,x,x,x,x,x
CCCCN1CC(COCc2ccccc2)Oc2ccccc2S1(=O)=O (stereo unspecified),-21.3,7.8,18.6,29.8,11.0,x,x,x,x
COC(=O)[C@]12CCCCC=C1N(Cc1cccc3ccccc13)C(=O)[C@H](CC(=O)NCCc1ccccc1OC)C2,x,45.0*,-6.3,x,x,44.4*,-0.9,14.8,19.7
OC[C@@H]1CN(Cc2ccccc2)C[C@H](n2cnc3c(NC4CCCC4)ncnc32)O1,x,0.3,2.6,x,x,x,x,x,x
Cc1csc(=O)n1CC(=O)Nc1ccc(Cl)cc1F,7.6,2.3,-16.0,3.2,3.0,x,x,x,x
CCN(CC)CCNS(=O)(=O)c1ccc(C(=O)NN)cc1,3.4,2.4,-19.0,16.8,-8.9,x,x,x,x
C[C@H]1CN[C@@H](CCO)/C1=C\c1ccccc1,x,43.3*,-1.7,x,x,52.5*,0.7,28.8,10.0
COc1ccccc1NC(=S)NC(=O)Cc1ccc(Cl)cc1,24.2,125.0*,106.7*,5.1,9.9,126.3*,88.5*,101.0*,72.9*
CCOC(=O)/C(=C/C=C1\Sc2cc(C)c(C)cc2N1CC)C(C)=O,x,378.5*,107.2*,x,x,159.9*,126.2*,90.6*,83.8*
CC1(O)C(=O)C2(C)C=CC1C1C(=O)N(c3ccccc3)C(=O)C12 (stereo unspecified),x,1.0,-6.2,x,x,x,x,x,x
C[C@H]1CN[C@H](CCO)/C1=C\c1ccccc1,x,46.6*,6.7,x,x,61.2*,-0.3,17.8,10.2
Cc1onc(-c2c(F)cccc2Cl)c1C(=O)Nc1cc2cc([N+](=O)[O-])ccc2oc1=O,x,-1.7,-20.0,x,x,x,x,x,x
SMILES,CHO parental Ca,TAAR1 agonist,TAAR1 antag,OX1R antag-1,OX1R antag-2,TAAR1 ag conf,Ga16 nonsel ag,TAAR1 desens,Ga16 antag count
CCCCNC(=O)c1cnc(Cc2c[nH]c3ccccc23)c(I)c1,x,0.1,-1.3,x,x,x,x,x,x
CN1CCN(c2ccc(NC(=O)CSc3ccccc3)cc2F)CC1,3.9,57.0*,43.2,1.4,-1.2,71.3*,5.9,43.1,4.2
CCCCc1ccc(N/C(N)=N/c2nc(C)cc(C)n2)cc1,69.7*,160.8*,106.9*,24.5,89.0*,130.9*,89.7*,106.8*,96.2*
COc1ccc(N(C)S(=O)(=O)c2cccc(C(=O)Nc3nnc(C)s3)c2)cc1,6.8,0.6,-8.8,0.3,-13.9,x,x,x,x
CC(CNC(=O)[C@@H](Cc1ccccc1)NC(=O)[C@H]1O[C@@H](n2cnc3c(=O)[nH]c(N)nc32)[C@H](O)[C@@H]1O)c1ccccc1 (stereo partly specified),x,x,x,x,x,x,0.8,x,2.4
CN(C)c1ccc(CC(=O)N2CCCCC2c2cc(C(=O)Nc3cccc(C#N)c3)no2)cc1 (stereo unspecified),x,10.3,7.1,x,x,x,x,x,x
OCCCNCc1ccc(N(c2ccccc2)c2ccccc2)cc1,-2.5,45.4*,-3.1,0.2,-24.1,72.8*,24.7*,27.1,16.2
CC1(Cc2ccccc2OC(F)(F)F)C(=O)Nc2ccc(OC(F)(F)F)cc21 (stereo unspecified),x,-1.2,6.8,x,x,x,x,x,x
COc1ccc2c(c1)C1(C)CC(C)(C)N2C(=O)N1c1ccccc1 (stereo unspecified),-25.7,44.1*,10.7,3.6,-40.4,15.7,8.3,3.2,9.7
C=CC[C@@H](CC(=O)N(CCO)Cc1ccccc1)C(=O)NCCOC(=O)[C@@H](CC=C)Cc1ccc(F)cc1,-15.5,4.9,-9.4,11.7,-17.5,x,x,x,x

# Screening data deposited in PubChem BioAssay by The Scripps Research Institute Molecular Screening Center.
